From ChEMBL document CHEMBL1122443, “Synthesis and antitumor evaluation of selected 5,6-disubstituted 1(2)H-indazole-4,7-diones” (1983)
Active and inactive are the calls of the source. The calls are words filed in the database; no cut-off is given here.

Tests used:
Mus musculus [1] = assay: Antitumor activity in 6 CF1 mice bearing Ehrlich ascites carcinoma measured as survivors on day 9 at 1 mg/kg; 6/6; format: functional
Mus musculus [2] = assay: Antitumor activity in CF1 mice bearing Ehrlich ascites carcinoma measured as percentage inhibition at 5 mg/kg; IA means inactive; format: functional, organism-based; design: dose 5 mg/kg
How it was run: (§1)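 Ehrlich ascites model in male CF1 mice (22–25 g): 2 × 10⁶ cells ip on day 0, ip dosing days 1–8, kill on day 9. Percent inhibition = 100 − [(treated volume × treated ascrit)/(control volume × control ascrit)]. Greater than 80% was taken as significant. Vehicle was 0.05% Tween 80, alone or with 5% absolute EtOH. 6-Mercaptopurine was the positive control.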

Mus musculus [3] = assay: Antitumor activity in CF1 mice bearing Ehrlich ascites carcinoma measured as percentage inhibition at 1 mg/kg; IA means inactive; format: functional, organism-based; design: dose 1 mg/kg; how it was run: as §1
Mus musculus [4] = assay: Antitumor activity in 6 CF1 mice bearing Ehrlich ascites carcinoma measured as survivors on day 9 at 5 mg/kg; 5/6; format: functional
Mus musculus [5] = assay: Antitumor activity in CF1 mice bearing Ehrlich ascites carcinoma measured as percentage inhibition at 8 mg/kg; IA means inactive; format: functional, organism-based; design: dose 8 mg/kg; how it was run: as §1
Mus musculus [6] = assay: Antitumor activity in CF1 mice bearing Ehrlich ascites carcinoma measured as percent ascrit packed cell volume at 1 mg/kg; format: functional
How it was run: (§2)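 CF1 male mice (22–25 g) were inoculated ip with 2 × 10⁶ Ehrlich cells on day 0 and treated ip on days 1–8 in 0.05% Tween 80 or 5% EtOH/0.05% Tween 80 vehicle. On day 9 the mice were sacrificed, and the ascrit (packed cell volume) of the ascites fluid was determined.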

Mus musculus [7] = assay: Antitumor activity in CF1 mice bearing Ehrlich ascites carcinoma measured as ascites volume at 5 mg/kg; format: functional
How it was run: (§3)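 Male CF1 mice (22–25 g) received 2 × 10⁶ Ehrlich carcinoma cells ip on day 0. Dosing was ip daily on days 1–8, with sacrifice on day 9. Ascites fluid volume per mouse and ascrit (packed cell volume) were measured for each group. Vehicle was 0.05% Tween 80, or 5% absolute EtOH in 0.05% Tween 80, used for both compound and control. 6-Mercaptopurine was the positive control.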

Mus musculus [8] = assay: Antitumor activity in CF1 mice bearing Ehrlich ascites carcinoma measured as percent ascrit packed cell volume at 5 mg/kg; format: functional; how it was run: as §3
Mus musculus [9] = assay: Antitumor activity in CF1 mice bearing Ehrlich ascites carcinoma measured as ascites volume at 8 mg/kg; format: functional; how it was run: as §3
Mus musculus [10] = assay: Antitumor activity in CF1 mice bearing Ehrlich ascites carcinoma measured as ascites volume at 1 mg/kg; format: functional
How it was run: (§4)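 Ehrlich ascites cells (2 × 10⁶) were implanted ip in male CF1 mice (22–25 g) on day 0. Dosing was ip on days 1–8 in 0.05% Tween 80 or 5% EtOH/0.05% Tween 80, with vehicle controls. Mice were killed on day 9, and ascites fluid volume per mouse was measured.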

Mus musculus [11] = assay: Antitumor activity in 6 CF1 mice bearing Ehrlich ascites carcinoma measured as survivors on day 9 at 8 mg/kg; 6/6; format: functional
Mus musculus [12] = assay: Antitumor activity in CF1 mice bearing Ehrlich ascites carcinoma measured as percent ascrit packed cell volume at 8 mg/kg; format: functional; how it was run: as §3
Mus musculus [13] = assay: Antitumor activity in CF1 mice bearing Ehrlich ascites carcinoma measured as percent ascrit packed cell volume at 10 mg/kg; format: functional; how it was run: as §2
Mus musculus [14] = assay: Antitumor activity in CF1 mice bearing Ehrlich ascites carcinoma measured as survivors on day 9 at 8 mg/kg; 6/6; format: functional
How it was run: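 Male CF1 mice (22–25 g) were given 2 × 10⁶ Ehrlich carcinoma cells ip on day 0. Compounds were dosed ip on days 1–8 in 0.05% Tween 80 or in 5% absolute EtOH in 0.05% Tween 80, with vehicle-treated controls. Mice were killed on day 9, and ascites volume and ascrit (packed cell volume) were measured per mouse.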

Mus musculus [15] = assay: Antitumor activity in CF1 mice bearing Ehrlich ascites carcinoma measured as survivors on day 9 at 10 mg/kg; 6/6; format: functional
Mus musculus [16] = assay: Average days survived for treated / average days survived for control at 1 (mg/kg); 10/9.2; format: functional
Mus musculus [17] = assay: Antitumor activity in CF1 mice bearing Ehrlich ascites carcinoma measured as survivors on day 9 at 1 mg/kg; 6/6; format: functional
Mus musculus [18] = assay: (§5) Antitumor activity in CF1 mice bearing Ehrlich ascites carcinoma measured as percentage inhibition at 8 mg/kg; format: functional
How it was run: (§6)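 In the Ehrlich ascites model, male CF1 mice (22–25 g) received 2 × 10⁶ cells ip on day 0 and compound ip on days 1–8, with a vehicle of 0.05% Tween 80 ± 5% EtOH. Ascites volume and ascrit were taken on day 9. % inhibition = 100 − [(vol × ascrit, treated)/(vol × ascrit, control)], with >80% taken as significant.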

Mus musculus [19] = assay: Antitumor activity in CF1 mice bearing Ehrlich ascites carcinoma measured as percentage inhibition at 5 mg/kg; format: functional; how it was run: as §1
Mus musculus [20] = assay: Antitumor activity in CF1 mice bearing Ehrlich ascites carcinoma measured as percentage inhibition at 1 mg/kg; IA= inactive; format: functional, organism-based; design: dose 1 mg/kg; how it was run: as §6
Mus musculus [21] = assay: Antitumor activity in CF1 mice bearing Ehrlich ascites carcinoma measured as percentage inhibition at 10 mg/kg; IA= inactive; format: functional, organism-based; design: dose 10 mg/kg; how it was run: as §6
Mus musculus [22] = assay: Anti tumor activity in mice bearing lymphocytic leukemia P-388 at 1 mg/kg; format: functional
How it was run: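 Male BDF1 mice (20–23 g) were inoculated ip with 1 × 10⁶ P-388 leukemia cells on day 0. Compound was given ip once daily on days 1–14 in 0.05% Tween 80 vehicle, with a vehicle control group and 5-fluorouracil as positive control. Activity was scored as % T/C, average days survived treated/control, with >125% taken as significant.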

Mus musculus [23] = assay: Antitumor activity in CF1 mice bearing Ehrlich ascites carcinoma measured as survivors on day 9 at 5 mg/kg; 6/6; format: functional
Mus musculus [24] = assay: Antitumor activity in CF1 mice bearing Ehrlich ascites carcinoma measured as ascites volume at 10 mg/kg; format: functional; how it was run: as §4
Mus musculus [25] = assay: as §5; format: functional; how it was run: as §1; remark: listed apart in the source
Mus musculus [26] = assay: Antitumor activity in CF1 mice bearing Ehrlich ascites carcinoma measured as ascites volume at 3 mg/kg; format: functional; how it was run: as §3
Mus musculus [27] = assay: (§7) Antitumor activity in CF1 mice bearing Ehrlich ascites carcinoma measured as percent ascrit packed cell volume at 3 mg/kg; format: functional; how it was run: as §2
Mus musculus [28] = assay: Antitumor activity in 6 CF1 mice bearing Ehrlich ascites carcinoma measured as survivors on day 9 at 3 mg/kg; 6/6; format: functional
Mus musculus [29] = assay: Antitumor activity in CF1 mice bearing Ehrlich ascites carcinoma measured as percentage inhibition at 3 mg/kg; format: functional; how it was run: as §1
Mus musculus [30] = assay: Antitumor activity in 6 CF1 mice bearing Ehrlich ascites carcinoma measured as survivors on day 9 at 8 mg/kg; 5/6; format: functional
Mus musculus [31] = assay: as §7; format: functional; how it was run: as §3; remark: listed apart in the source
Mus musculus [32] = assay: Antitumor activity in 6 CF1 mice bearing Ehrlich ascites carcinoma measured as survivors on day 9 at 5 mg/kg; 6/6; format: functional
Mus musculus [33] = assay: Antitumor activity in CF1 mice bearing Ehrlich ascites carcinoma measured as percentage inhibition at 3 mg/kg; IA means inactive; format: functional, organism-based; design: dose 3 mg/kg; how it was run: as §1

Row | SMILES | Survivors (Mus musculus [1]) | inhibition (Mus musculus [3]) | Survivors (Mus musculus [4]) | packed cell volume (Mus musculus [6]) [%] | ascites volume (Mus musculus [7]) [ml mouse-1] | packed cell volume (Mus musculus [8]) [%] | ascites volume (Mus musculus [9]) [ml mouse-1] | ascites volume (Mus musculus [10]) [ml mouse-1] | packed cell volume (Mus musculus [12]) [%] | inhibition in vivo at 5 mg/kg (Mus musculus [19]) [%] | inhibition in vivo at 8 mg/kg (Mus musculus [25]) [%] | ascites volume (Mus musculus [26]) [ml mouse-1] | Survivors (Mus musculus [28]) | Survivors (Mus musculus [30]) | also measured
1 | NC1=C(Cl)C(=O)c2[nH]ncc2C1=O | 6 | inactive | 5 | 37.6 | 2.7 | 32.3 | 3 | 2.1 | 29.1 | – | – | – | – | – | inhibition (Mus musculus [2]): inactive; inhibition (Mus musculus [5]): inactive; Survivors (Mus musculus [11]): 6
2 | COC1=C(N2CC2)C(=O)c2cnn(C)c2C1=O | – | – | – | 39.8 | 0.7 | 34.6 | 0.32 | 4.2 | 36.2 | 39.4 | – | – | – | – | packed cell volume (Mus musculus [13]): 30.7%; Survivors (Mus musculus [14]): 6; Survivors (Mus musculus [15]): 6; Average survival (days) (Mus musculus [16]): 10; Survivors (Mus musculus [17]): 6; inhibition in vivo at 8 mg/kg (Mus musculus [18]): 64.1%; inhibition (Mus musculus [20]): inactive; inhibition (Mus musculus [21]): inactive; T/C (Mus musculus [22]): 109%; Survivors (Mus musculus [23]): 6; ascites volume (Mus musculus [24]): 2.2 ml mouse-1
3 | CC(=O)NC1=C(Cl)C(=O)c2c(cnn2C)C1=O | – | – | 5 | – | 0.56 | 29 | 0.62 | – | 37.9 | 90 | 61.7 | 1.7 | 6 | 5 | packed cell volume (Mus musculus [27]): 20%; inhibition in vivo at 3 mg/kg (Mus musculus [29]): 67.8%
4 | CC(=O)NC1=C(Cl)C(=O)c2[nH]ncc2C1=O | 6 | inactive | – | 40 | 0.33 | 20.2 | 1.8 | 3.6 | 30.8 | 83.2 | 46.9 | 3.6 | 6 | 5 | packed cell volume (Mus musculus [31]): 38.1%; Survivors (Mus musculus [32]): 6; inhibition (Mus musculus [33]): inactive
